Rows were chosen to be rich in hits. Some 2.4% of all compounds tested hit in one or more screens of this group.
S1P4 ag = activates the human S1P4 receptor. S1P4-expressing cell line, agonist reporter assay. activation, % at 4.98 µM. 220,000 tested, 0.35% active. AID 1509; in the data active = activation above about 11%;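 note: 0% = DMSO vehicle and 100% = reference agonist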
NPY-Y2 antag = NPY-Y2 (human) receptor antagonism; P49146; NPY-Y2 expressing cells, antagonist mode; inhibition, % at 2.7 µM; 140,000 tested, 0.99% active; in the data active = inhibition above about 17%;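 note: 0% = vehicle with agonist challenge and 100% = reference antagonist with challenge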
Target sequence (P49146 whole entry, looked up): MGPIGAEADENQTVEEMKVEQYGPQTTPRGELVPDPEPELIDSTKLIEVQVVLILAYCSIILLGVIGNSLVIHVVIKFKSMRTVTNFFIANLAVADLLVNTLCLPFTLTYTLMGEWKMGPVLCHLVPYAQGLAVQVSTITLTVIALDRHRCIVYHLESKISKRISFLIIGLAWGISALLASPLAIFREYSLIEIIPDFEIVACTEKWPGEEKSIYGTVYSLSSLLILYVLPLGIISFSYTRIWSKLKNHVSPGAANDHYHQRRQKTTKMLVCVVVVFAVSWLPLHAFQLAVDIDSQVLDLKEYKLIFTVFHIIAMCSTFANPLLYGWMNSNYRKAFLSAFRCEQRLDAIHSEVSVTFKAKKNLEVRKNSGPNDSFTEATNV
NPY Y1 blocker = NPY-Y1 (human) receptor antagonism; HEK293-CNG Y1 cells, membrane potential fluorescence; NPY at EC95, then isoproterenol; P25929; inhibition, % at 3.6 µM; 200,000 tested, 1% active;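 active = inhibition above the campaign mean inhibition of all tested compounds plus 3 SD, cut at about 20% in these data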;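 note: 0% = DMSO wells given NPY plus isoproterenol and 100% = isoproterenol alone without NPY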
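Test system: HEK293 cells co-expressing NPY Y1 receptor and cyclic-nucleotide gated channel; Also added: NPY (25 nM), isoproterenol (1 µM), Ro 20-1724 (25 µM); Compound dosing: one concentration, 3.6 µM, in 0.4% DMSO; Timing: dye 3 h, compound 60 min room temperature, stimulation 45 min; Technique: Membrane-potential fluorescent dye readout.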
NPY1 pot ag = human NPY-Y1 potentiation or agonism, primary screen; NPY-Y1 expressing cells, potentiator/agonist activation; activation, % at 3.6 µM; 220,000 tested, 0.37% active; AID 1304; in the data active = activation above about 33%, passing the limit was not always enough;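 note: cells stimulated with NPY at EC10 then isoproterenol at EC100; 0% = low agonist plus stimulus and 100% = saturating agonist plus stimulus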
S1P4 antagonist = human S1P4 receptor antagonism; O95977; S1P4-expressing cells, antagonist mode, reporter read-out; inhibition, % at 4.98 µM; 220,000 tested, 0.26% active; AID 1510; in the data active = inhibition above about 29%;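 note: 0% = wells stimulated with agonist and 100% = vehicle wells without agonist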
NPY2 pot ag = human NPY-Y2 potentiation or agonism, primary screen; 220,000 tested, 0.45% active; activation, % at 3.6 µM; cells expressing NPY-Y2, potentiator/agonist read-out; P49146; AID 1359; in the data active = activation above about 27%;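 note: cells stimulated with NPY near EC25 plus isoproterenol at EC100; 0% = vehicle plus submaximal agonist and 100% = vehicle plus saturating agonist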
* hit, by the source's call; . = no result given.

SMILES	S1P4 ag	NPY-Y2 antag	NPY Y1 blocker	NPY1 pot ag	S1P4 antagonist	NPY2 pot ag
O=C(NCc1ccncc1)C1CCN(S(=O)(=O)Cc2ccccc2)CC1	1	3	3	5	4	-1
C[n+]1cnc(-c2ccccc2)cc1-c1ccccc1	0	2	-4	29	6	8
O=S(=O)(Nc1ncnc2sc3c(c12)CCC3)c1ccc(Cl)s1	2	-1	-13	52*	-18	46*
COCCNC(=S)N1CCC(C(=O)c2ccc3c(c2)OCCO3)CC1	-1	.	1	-4	4	6
CCCCNC(=O)c1onc(CSc2cc(C)cc(C)c2)c1C(=O)O	-2	14	13	-29	6	-39
Clc1cccc(Nc2nc(-c3cccnc3)cs2)c1	3	.	-13	47*	-14	30*
O=C(NC(Cc1ccccc1)c1nc2ccccc2[nH]1)c1ccc(Cl)c([N+](=O)[O-])c1 (configuration not stated)	1	0	-4	47*	-14	40*
CCOC(=O)C1CCN(C(=O)Nc2c(-c3ccccc3)noc2C)CC1	-1	.	.	26	-21	-10
CCOc1ccc(OCC(O)CNC2CCN(Cc3ccccc3)CC2)cc1 (configuration not stated)	2	19*	30*	-82	-17	-16
Cc1ccc(C(O)(C(=O)NN(C(=O)c2ccccc2)c2ccccc2)c2ccc(C)cc2)cc1	-1	48*	59*	-16	4	3
Cc1ccc(C(C(=O)NC2CCCC2)N(Cc2cccnc2)C(=O)c2snc(C(N)=O)c2N)o1 (configuration not stated)	1	4	0	4	-17	-3
CCN(C(=O)CSc1nnc(Nc2ccccc2)s1)C1CCS(=O)(=O)C1 (configuration not stated)	1	.	1	2	-14	8
O=C(NC1CCCCC1)C(c1ccc(F)cc1)N(Cc1ccco1)C(=O)Cn1nnc2ccccc21 (configuration not stated)	-1	36*	23*	-17	1	1
O=C(c1ccccc1F)N(NC(=O)C(O)(c1ccccc1)c1ccccc1)c1ccccc1	1	30*	39*	-47	-4	-2
Cc1ccc(S(=O)(=O)Nc2ccc(Br)cc2/C=N/n2cnnc2)cc1	1	1	-18	49*	-29	47*
COc1ccc(Cn2c(=O)sc3ccccc3c2=O)cc1	0	.	9	-18	12	3
CCOc1cc(/C=C2/COc3ccccc3C2=O)ccc1OCC(=O)N(C)C	-5	.	-7	0	37*	0
CC(=O)c1c(C(C)=O)c(C)n(C(c2ccccc2)c2ccccc2)c1C	-1	.	8	16	8	1
COc1ccc(CNCC(O)COc2cccc3c2OC(C)(C)C3)cc1 (configuration not stated)	2	.	-8	106*	-27	95*
COc1ccc(NC(=O)COC(=O)c2c3c(nc4ccccc24)CCCC3)cc1Cl	2	19*	24*	-55	-8	-11
Cc1ccc(NCC(O)C(O)C(O)CO)c(N=Nc2ccccc2)c1C (configuration not stated)	0	.	.	99*	0	98*
CCOC(=O)c1oc2cccc(OCC(O)CNC(C)C)c2c1C (configuration not stated)	1	2	-13	111*	-1	105*
Cc1ccc(-c2csc(Nc3ccc(C(=O)O)cc3)[n+]2Cc2ccccc2)cc1	0	.	-4	8	-3	12
CC(=O)NC1C(=O)N(CCc2ccccc2)c2ccc(Br)cc21 (configuration not stated)	3	23*	23*	-19	6	-7
CCOC(=O)c1c(C)oc2ccc(O)c(CN(C)C)c12	1	6	-8	61*	-14	53*
COc1ccc(C)cc1NS(=O)(=O)c1ccc(NC(=O)CN(c2cc([N+](=O)[O-])ccc2C)S(C)(=O)=O)cc1	0	-3	-9	40*	4	27*
CC(C)(C)OC(=O)N/N=C\C=C\c1ccc2c(c1)OCO2	0	2	0	-11	-22	-3
CC(=O)N1CCN(c2ccc(NC(=O)c3ccc(N4CCCC4)c([N+](=O)[O-])c3)cc2Cl)CC1	0	1	0	-9	-1	-18

High-throughput results: PubChem, The Scripps Research Institute Molecular Screening Center
